Compound activity deposited in PubChem BioAssay by several laboratories.
This is a sample that favours compounds with a hit; in the whole collection about 2.1% have one here.
Runt-SMMHC FRET: inhibitors of RUNX1 Runt–CBFb-SMMHC binding, primary screen, biochemical, FRET, Cerulean-Runt, Venus-CBFb-SMMHC, uHTS. 0.74% of 220,000 active. Runt-related transcription factor 1 (Homo sapiens) + Core-binding factor subunit beta …. inhibition, % at 20 µM. AID 1434, 2008. Cerulean-Runt/Venus-CBFb-SMMHC FRET ratio 530/480, 1 h;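 active means mean inhibition across duplicate retests at 20 µM reaching about 50%, limit read from the data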;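 further: 0% = DMSO wells and 100% = wells with excess untagged CBFb-SMMHC; inhibitors lower the FRET ratio by blocking Runt binding to CBFb-SMMHC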
Runt-CBFb FRET: inhibitors of RUNX1 Runt–CBFb binding, primary screen, biochemical, FRET, Cerulean-Runt, Venus-CBFb, uHTS; Runt-related transcription factor 1 (Homo sapiens) + Core-binding factor subunit beta …; Cerulean-Runt/Venus-CBFb FRET ratio 530/480, 1 h; inhibition, % at 20 µM; 0.46% of 220,000 active;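 active means inhibition over about 50% at 20 µM in the single-dose screen, limit read from the data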;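 further: 0% = DMSO wells and 100% = excess unlabeled CBFb competitor control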
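test system = Cerulean-Runt domain fusion protein, energy donor | probe or stimulus = Venus-CBFb binding partner, 100 nM | incubation = two 1 h room-temperature incubations shielded from light | detection = fluorescence energy transfer, 422 nm excitation, 530/480 nm emission | measure = loss of energy transfer signal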
p97 ATPase inh: inhibitors of human p97 ATPase, primary screen, biochemical; Transitional endoplasmic reticulum ATPase (Homo sapiens), P55072; recombinant p97 ATPase, Kinase-Glo ATP luminescence, 3 h; inhibition, % at 8 µM; 0.42% of 220,000 active; in the data active means inhibition above about 15%;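 further: 0% = DMSO vehicle and 100% = wells lacking enzyme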
Tb hexokinase: Trypanosoma brucei hexokinase 1 inhibitors, primary screen, biochemical, G6PDH-coupled NADH absorbance, MLSCN library. 0.11% of 220,000 active. inhibition, % at 10 µM. hexokinase 1 [Trypanosoma brucei]. recombinant TbHK1, G6PDH-coupled NADH A340;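 active means inhibition of 50% or more in the single-dose primary screen; inactive means inhibition below 50%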
Hck-Nef inh: inhibitors of Nef-activated human Hck kinase, primary screen, biochemical, Z-Lyte FRET, 384-well, Hck-YEEI; Tyrosine-protein kinase HCK (Homo sapiens), P08631; Recombinant Hck-YEEI plus Nef, Z-Lyte FRET kinase assay; inhibition, % at 20 µM; 0.68% of 220,000 active; AID 463187, 2010;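 active means Hck-Nef kinase inhibition above about 50%, limit read from the data; inactive means inhibition below that limit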;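 further: 0% = DMSO with Hck plus Nef and 100% = Hck alone without Nef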
RanGTP-Impb inh: inhibitors of RanGTP-importin-beta interaction, primary screen, biochemical, FRET, CFP-Ran, YFP-importin-beta, homogeneous | Ran GTPase (GTP-bound) - importin-beta complex | 1.1% of 300,000 active | cell-free CFP-Ran/YFP-importin-beta FRET ratio | inhibition, % (concentration not given with the values);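 active means more than half of the replicate wells show a fall in the fluorescence ratio signal beyond about 16%, limit read from the data, passing the limit was not always enough; inconclusive means exactly half of the replicate wells pass the set limit; inactive means fewer than half of replicates pass the limit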;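 further: 0% = DMSO wells and 100% = Ran loaded with GDP instead of GTP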
Numbers without * were called inactive; ? = inconclusive; . = no result given.

SMILES | Runt-SMMHC FRET | Runt-CBFb FRET | p97 ATPase inh | Tb hexokinase | Hck-Nef inh | RanGTP-Impb inh
CN1/C(=C/C=C(/C#N)C(N)=O)C(C)(C)c2ccccc21 | -14.1 | 60.7* | 1.2 | 2.4 | 2.3 | 115.2*
CC(C)(C)c1ccc(COC(=O)CNC(=O)CNC(=O)Cc2ccccc2)cc1 | -4.5 | -9.3 | -1.8 | 2.7 | -0.1 | -0.2
N#Cc1ccc(/C=N/NC(=O)c2cccc(S(=O)(=O)N3CCOCC3)c2)cc1 | -0.6 | 1.1 | 6.9 | -5.2 | -14.6 | 31.7*
Cc1ccc(CNc2ncnc3cc(Cl)ccc23)o1 | -2.6 | 1.8 | 0.4 | 22.4 | -13.8 | 3.6
CCCCCOc1ccc(NC(=O)C2OC3OC(C)(C)OC3C3OC(C)(C)OC23)cc1 (stereo unspecified) | 0.0 | -3.1 | 3.9 | 0.4 | 3.6 | -0.2
Brc1ccc(-c2ccc(/C=N/Nc3nc4ccccc4[nH]3)o2)cc1 | 62.9 | 25.9 | 6.0 | -1.7 | 8.1 | 63.6*
COc1ccc(C2c3ccc(O)cc3Oc3ncn4nc(-c5ccccn5)nc4c32)cc1OC (stereo unspecified) | 28.1 | 17.6 | 4.6 | -0.5 | 23.5 | 7.0
CC12CCC(=O)N1C(C(=O)Nc1ccc(Cl)c(S(=O)(=O)N3CCCCC3)c1)CS2 (stereo unspecified) | . | . | . | . | . | -4.7
Cc1cccc(/C(N)=N/OC(=O)N2CCOCC2)c1 | 0.4 | -0.1 | -6.2 | -0.6 | -0.7 | 0.3
CC(OC(=O)CCN=C1NS(=O)(=O)c2ccccc21)C(=O)NCc1ccccc1 (stereo unspecified) | . | . | . | . | . | 3.9
O=c1oc2ccc3ccccc3c2cc1-c1nc2ccccc2o1 | . | . | 9.5 | 10.7 | -0.1 | 126.0*
CCOC(=O)C1=C(COC(=O)c2ccc(Br)o2)NC(=O)NC1C (stereo unspecified) | . | . | . | . | . | -1.5
COc1cc(/C=C2\SC(=Nc3ccc(O)cc3)NC2=O)cc(OC)c1OC | -18.0 | -6.0 | 4.0 | -53.4 | 15.8 | 4.8
CCn1c(=O)cc(OCC(=O)N2CCN(c3cccc(C(F)(F)F)c3)CC2)c2ccccc21 | -5.8 | -5.1 | 1.7 | -13.4 | 0.1 | 30.0*
COC(=O)C1=C(C)N(Cc2ccc(C)cc2)C(=O)/C1=C\c1ccc(O)c(OC)c1 | 6.2 | 27.1 | -3.6 | -13.5 | -0.9 | -3.2
CCc1cccc(C)c1NC(=S)N(CCN(C)C)Cc1cccs1 | 1.6 | 1.5 | -3.8 | 5.5 | -9.1 | 53.8*
COC(=O)c1ccccc1NC(=S)NC(=O)c1cccc2ccccc12 | 11.4 | -0.8 | 33.8* | -6.2 | -1.0 | 8.0
O=C(O)c1ccc(Cl)c(S(=O)(=O)Nc2ccc3[nH]c(=O)[nH]c3c2)c1 | -12.7 | 3.8 | 2.3 | -4.2 | 11.2 | 21.9*
N=c1c(C(=O)NCc2ccccc2)cc2c(=O)n3ccccc3nc2n1CCCN1CCOCC1 | 40.3 | 57.9* | . | . | . | .
Fc1c(F)c(C(F)(F)F)c(F)c(F)c1N/N=C\c1cccs1 | 2.1 | 0.2 | -6.2 | -8.3 | -0.9 | -1.0
CC1=C(C(=O)OC(C)C)C(c2cccs2)C(C(=O)OC(C)C)=C(C)N1 | -1.4 | -1.3 | 0.1 | 0.7 | 3.6 | -2.4
CCOC(=O)Cc1csc(/N=C/c2c(O)n(-c3ccc(C)c(C)c3)c(=O)c3ccccc23)n1 | 61.6* | -81.6 | 5.1 | 5.9 | 5.9 | -1.6
O=C(CNc1n[nH]c(=O)[nH]c1=O)N/N=C/c1ccccc1 | 1.2 | -2.8 | 2.3 | -3.3 | 15.2 | 1.0
CCN(CC)CCCNc1nc2cc(OC)c(OC)cc2c2nc(-c3ccccc3)nn12 | 1.3 | 0.8 | -6.3 | -12.9 | -2.5 | 50.5*
CCCc1cc(N2CCN(C(=O)c3ccco3)CC2)n2c(nc3ccccc32)c1C#N | 64.9* | 22.6 | 4.5 | -11.4 | 8.5 | 30.9*
COc1ccc(C2C3=C(CC(C)(C)CC3=O)Nc3n[nH]c(C)c32)cc1 (stereo unspecified) | 0.5 | -0.6 | 3.8 | -26.9 | -6.7 | 6.4
C=CCn1c(=N)c(C(=O)OCC)cc2c(=O)n3cccc(C)c3nc21 | . | . | 4.6 | -6.3 | 172.4* | .
